In the library only some 3.7% were active in any assay of this set; here they are far more common.
SR-BI DiI inh = blocks mouse SR-BI lipid uptake from DiI-HDL; ldlA[mSR-BI] CHO cells, DiI-HDL uptake fluorescence, 3 h; Q61009; inhibition, % at 12.5 µM; actives 0.96% (n = 320,000); AID 488896;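 active = mean replicate inhibition of at least 70% and a set share of replicates each scoring 70 or more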;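 note: 0% = median of neutral control wells and 100% = median of positive control wells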
AHR act = human AHR activation. activation, % at 5 µM. AID 2796. actives 2.5% (n = 320,000). AHR-responsive luciferase reporter cells, luminescence; in the data active = activation above about 47%;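 note: 0% = vehicle wells and 100% = reference agonist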
Target sequence (P35869 whole entry, looked up): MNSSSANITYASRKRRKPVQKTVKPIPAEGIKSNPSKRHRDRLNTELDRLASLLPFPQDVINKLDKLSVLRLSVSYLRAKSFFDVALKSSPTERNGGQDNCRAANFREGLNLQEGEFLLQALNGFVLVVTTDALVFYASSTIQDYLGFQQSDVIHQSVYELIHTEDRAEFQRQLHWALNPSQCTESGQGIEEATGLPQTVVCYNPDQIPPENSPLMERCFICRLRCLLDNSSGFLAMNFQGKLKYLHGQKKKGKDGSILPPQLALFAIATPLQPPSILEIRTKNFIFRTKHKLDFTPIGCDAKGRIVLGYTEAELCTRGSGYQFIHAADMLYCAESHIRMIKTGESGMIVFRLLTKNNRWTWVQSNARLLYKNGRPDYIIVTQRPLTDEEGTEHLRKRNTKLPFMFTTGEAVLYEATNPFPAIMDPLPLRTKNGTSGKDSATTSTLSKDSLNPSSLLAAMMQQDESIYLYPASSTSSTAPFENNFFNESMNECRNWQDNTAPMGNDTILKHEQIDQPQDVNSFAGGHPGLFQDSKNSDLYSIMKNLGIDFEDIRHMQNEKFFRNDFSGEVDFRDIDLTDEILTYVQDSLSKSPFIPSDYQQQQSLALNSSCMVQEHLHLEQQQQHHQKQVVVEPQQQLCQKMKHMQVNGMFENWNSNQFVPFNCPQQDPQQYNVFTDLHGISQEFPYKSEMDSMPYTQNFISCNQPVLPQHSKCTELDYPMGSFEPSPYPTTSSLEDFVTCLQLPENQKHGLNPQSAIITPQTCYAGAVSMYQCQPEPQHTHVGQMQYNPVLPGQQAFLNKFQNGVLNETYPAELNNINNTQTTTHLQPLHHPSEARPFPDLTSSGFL
GASC-1 inh = human JMJD2C demethylase inhibition; Q9H3R0; GST-JMJD2C(1-420) H3K9me3 demethylation, DELFIA europium; inhibition, % at 2.35 µM; actives 0.069% (n = 330,000); AID 2099;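 active = more than half of a compound's replicate wells show inhibition beyond 50%, single wells judged on their own value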;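 note: signal counts dimethyl H3K9 product captured on neutravidin plate; 0% = median of DMSO wells and 100% = 0.3 times that DMSO median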
GAA850 FXN act = activators of GAA850 frataxin (FXN) promoter; HEK293 lucGAA850 FXN promoter luciferase reporter, 24 h; percent of 10 µM SAHA response; activation, % at 6 µM; actives 0.56% (n = 360,000); AID 540364;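 active = activation above the average of all compounds screened plus 3 SD, cutoff fixed separately per campaign, cut at about 7.5% in these data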;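 note: 0% = DMSO wells and 100% = 10 µM SAHA wells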
SR-BI uptake up = activators of SR-BI mediated HDL lipid uptake; actives 0.096% (n = 320,000); activation, % at 12.5 µM; CHO ldlA[mSR-BI] cells, DiI-HDL uptake fluorescence, 3 h; 100 = double the neutral-control signal;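 active = mean replicate activation of at least 60% and every replicate at or above 60%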;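 note: 0% = median plate neutral-control signal and 100% = twice that signal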
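Assay system: CHO ldlA[mSR-BI] cells, LDL receptor-null, SR-BI overexpressing; medium: Ham's F12 with 0.5% BSA, HEPES 25 mM, pH 7.4; also added: DiI-HDL 10 µg/mL; timing: 3 h uptake period with compound, 37 °C; signal: DiI fluorescence, bottom read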
AHR act confirm = human AHR activation, confirmation | actives 87% (n = 2,300) | shares compounds with AHR act | human cells, AHR-responsive luciferase reporter, luminescence | activation, % at 9 µM; in the data active = activation above about 49%;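 note: HepG2 hepatoma cells carrying a DRE-driven firefly luciferase reporter; 0% = vehicle wells and 100% = reference agonist wells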
PXR counter = activates human PXR in AHR activator counter-screen | shares compounds with AHR act | cell-based PXR reporter, luciferase luminescence | activation, % at 11.6 µM | actives 88% (n = 2,300) | AID 434939; in the data active = activation above about 11%;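 note: human hepatoma DPX-2 cells expressing full-length human PXR; 0% = DMSO and 100% = reference agonist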
* = called active by the depositor; / = not tested or not shown.

SMILES	SR-BI DiI inh	AHR act	GASC-1 inh	GAA850 FXN act	SR-BI uptake up	AHR act confirm	PXR counter
O=C(CC1Sc2ccccc2NC1=O)Nc1ccccc1[N+](=O)[O-] (stereo not given)	-9	152*	-9	3	9	111*	38*
CC(=O)Nc1sc(N)nc1-c1ccccc1	-41	-1	-7	2	41	/	/
CCOC(=O)C1(Cc2ccccc2C)CCCN(S(=O)(=O)CC)C1 (stereo not given)	32	0	19	1	-32	/	/
Cc1ccccc1NC(=O)c1cc(S(=O)(=O)N2CCCCC2)ccc1N1CCOCC1	/	/	/	0	/	/	/
CCOC(=O)c1sc(=NC(=O)c2cccs2)n(C)c1C	/	38	-24	7	/	/	/
COc1ccc(CCNC(=O)c2cnc3scc(C)n3c2=O)cc1OC	9	105*	-2	2	-9	94*	40*
O=C(/C=C/c1ccccc1)N1CCN(CCN2C(=O)c3cccc4cccc(c34)C2=O)CC1	56	102*	0	0	-56	83*	51*
Cc1cc(C)c(C)c(S(=O)(=O)NCc2ccc(C(=O)N3CCOCC3)cc2)c1C	/	-5	-7	0	/	/	/
CC(=O)c1ccc(OCCCC(=O)OCC(=O)N2CCN(S(=O)(=O)c3ccc(C)cc3C)CC2)cc1	5	/	/	0	-5	/	/
Nc1nc(N)c(N=Nc2ccc(SCC(=O)O)cc2)c(=O)[nH]1	-14	1	-8	2	14	/	/
N#C/C(=C/c1ccc(Sc2nc3ccccc3[nH]2)o1)c1cccc(F)c1	-11	4	5	0	11	/	/
O=C(Nc1ccc(-c2nc3cccnc3s2)cc1)c1ccc(Cl)nc1	/	86*	-10	4	/	5	11*
NC(=O)c1cc([N+](=O)[O-])ccc1NCCc1ccccc1	26	/	-5	6	-26	/	/
CCCC(=O)N(C1CC(C)C(C#N)(C#N)C1(C#N)C#N)N(C)C (stereo not given)	20	-3	-31	5	-20	/	/
CCCCc1nc2ccccc2c(NC(=O)CN2CCCC2)c1CCC	-5	2	-2	0	5	/	/
O=C1NC2=C(CCc3ccccc32)C(c2ccccc2)N1 (stereo not given)	-2	82*	-14	0	2	14	22*
O=C(CNC(=O)c1ccccc1)NCc1nc2ccccc2[nH]1	-4	3	-19	1	4	/	/
C=CCn1c(SCC(=O)N2CCCC2)nc2c([nH]c3ccccc32)c1=O	-15	86*	-6	1	15	98*	125*
CCOC(=O)CSc1ccc(C(=O)Nc2ccc(Cl)cc2)cn1	-21	58*	-15	4	21	/	/
CCCC1=[N+](CC(=O)c2ccc(C)cc2)CCn2cccc21	-4	82*	-49	1	4	112*	22*
Cc1oc(-c2ccc3ccccc3c2)nc1CN(C)C(C)c1ccncn1 (stereo not given)	26	115*	-2	7	-26	98*	43*
Cc1ccc(C=NNc2ccc([N+](=O)[O-])cn2)cc1	19	/	/	2	-19	/	/
CCN(CC(=O)Nc1cc(Cl)ccc1C)C(=O)c1ccc(=O)n(Cc2ccccc2)n1	0	14	-5	7	0	/	/
CCN1C(=O)/C(=C/C=C2\C=CN(CC)c3ccccc32)SC1=S	140*	0	-3	1	-140	/	/
COc1cc2c(cc1NC(=S)Nc1cccc(C(F)(F)F)c1)oc1ccccc12	75*	107*	-23	0	-75	92*	29*
Cc1ccc(N2CCN(C3=NC(=O)/C(=C\c4cn[nH]c4-c4ccccc4)S3)CC2)cc1	33	3	-1	1	-33	/	/
COc1ccc(OC)c(S(=O)(=O)N2Cc3ccccc3CC2C(=O)Nc2nccs2)c1 (stereo not given)	-27	84*	8	0	27	60*	135*

Source: PubChem BioAssay
